From ChEMBL document CHEMBL1125910, “Design of a well-absorbed renin inhibitor” (J Med Chem, 1991)

What was measured:
Cathepsin D (Bos taurus) [1] = biological target: T1, Cathepsin D (Bos taurus) (UniProt P80209); assay: Inhibitory activity against cathepsin D in bovine at 1*10e-5 M concentration.
T1 sequence (whole entry): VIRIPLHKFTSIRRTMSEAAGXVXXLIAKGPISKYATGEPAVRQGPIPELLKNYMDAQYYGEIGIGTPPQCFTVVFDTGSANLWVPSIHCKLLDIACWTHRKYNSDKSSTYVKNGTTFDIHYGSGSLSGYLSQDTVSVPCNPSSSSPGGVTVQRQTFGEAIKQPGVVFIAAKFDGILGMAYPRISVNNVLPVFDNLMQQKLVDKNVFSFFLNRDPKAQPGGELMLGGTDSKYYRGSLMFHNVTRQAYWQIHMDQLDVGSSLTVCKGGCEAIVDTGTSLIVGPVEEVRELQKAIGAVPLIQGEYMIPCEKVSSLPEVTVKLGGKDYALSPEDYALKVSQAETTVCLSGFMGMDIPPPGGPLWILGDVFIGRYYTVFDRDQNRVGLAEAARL
Summary of the method: (§1)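 Bovine or human cathepsin D, assayed at pH 3.0; percent inhibition recorded with inhibitor at 1 × 10^-5 M, and also at 1 × 10^-7 M.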

Cathepsin D (Bos taurus) [2] = biological target: T1, Cathepsin D (Bos taurus); assay: Inhibitory activity against cathepsin D in bovine at 1*10e-7 M concentration.; summary of the method: as §1
[3] = biological target: Cathepsin D (Homo sapiens) (UniProt P07339); assay: Inhibitory activity against cathepsin D in human at 1*10e-5 M concentration.; summary of the method: as §1
Cathepsin D (Homo sapiens), sequence (P07339 65-162 limits assumed): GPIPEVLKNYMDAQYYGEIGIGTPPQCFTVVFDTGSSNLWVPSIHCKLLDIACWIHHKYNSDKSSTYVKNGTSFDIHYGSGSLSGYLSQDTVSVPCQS
Cathepsin D (Homo sapiens), sequence (P07339 169-412 limits assumed): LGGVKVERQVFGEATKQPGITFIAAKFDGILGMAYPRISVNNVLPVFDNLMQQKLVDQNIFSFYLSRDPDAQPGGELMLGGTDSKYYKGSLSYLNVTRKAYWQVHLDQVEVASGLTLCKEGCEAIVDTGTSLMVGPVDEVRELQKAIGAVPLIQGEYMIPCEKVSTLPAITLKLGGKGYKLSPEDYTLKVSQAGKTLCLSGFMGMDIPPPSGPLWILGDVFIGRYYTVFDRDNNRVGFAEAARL

[4] = biological target: Cathepsin D (Homo sapiens) (UniProt P07339); assay: Inhibitory activity against cathepsin D in human at 1*10e-7 M concentration.; summary of the method: as §1
Pepsin A (Homo sapiens) = Pepsin A (Homo sapiens) (UniProt P0DJD9); assay: Inhibitory activity against human pepsin at 1*10e-5 M; format: functional
Pepsin A (Homo sapiens), sequence (P0DJD9 63-388 limits assumed): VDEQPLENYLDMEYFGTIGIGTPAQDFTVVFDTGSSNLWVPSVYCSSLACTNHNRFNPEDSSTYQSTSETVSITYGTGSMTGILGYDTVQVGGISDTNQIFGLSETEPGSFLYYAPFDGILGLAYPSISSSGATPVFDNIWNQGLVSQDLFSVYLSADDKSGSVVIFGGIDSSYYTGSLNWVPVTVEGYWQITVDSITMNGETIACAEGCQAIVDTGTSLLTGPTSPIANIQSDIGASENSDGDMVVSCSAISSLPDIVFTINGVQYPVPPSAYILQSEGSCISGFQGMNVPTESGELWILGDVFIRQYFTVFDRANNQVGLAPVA
Summary of the method: (§2)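 Human or porcine pepsin, assayed at pH 2.0; percent inhibition recorded with inhibitor at 1 × 10^-5 M.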

Pepsin A (Sus scrofa) = Pepsin A (Sus scrofa) (UniProt P00791); assay: Inhibitory activity against pepsin in porcine at 1*10e-5 M concentration.; format: functional; summary of the method: as §2
Pepsin A (Sus scrofa), sequence (P00791 60-385 limits assumed): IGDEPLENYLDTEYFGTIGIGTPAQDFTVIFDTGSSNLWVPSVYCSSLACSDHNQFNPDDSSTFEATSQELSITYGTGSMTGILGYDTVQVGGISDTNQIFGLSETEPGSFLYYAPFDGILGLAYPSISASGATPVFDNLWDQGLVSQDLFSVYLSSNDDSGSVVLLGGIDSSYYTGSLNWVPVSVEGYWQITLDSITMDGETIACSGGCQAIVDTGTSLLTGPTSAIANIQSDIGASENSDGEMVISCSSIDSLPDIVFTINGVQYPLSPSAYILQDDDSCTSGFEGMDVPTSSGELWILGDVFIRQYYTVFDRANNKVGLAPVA

Rattus norvegicus [5] = assay: Upon intraduodenal administration in rats at a dose of 10 mg/kg, portal plasma levels calculated after 10 min.; format: functional, organism-based; parameters: dose 10 mg/kg
Summary of the method: (§3)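 Anesthetized rats given 10 mg/kg intraduodenally. Blood sampled at 10 and 30 min from the portal vein and from the systemic circulation. Drug level in plasma measured by renin inhibition assay, reported in ng/mL as mean ± SE, n = 3 (some groups 5 or 6).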

Rattus norvegicus [6] = assay: Upon intraduodenal administration in rats at a dose of 10 mg/kg, systemic plasma levels calculated after 10 min.; format: functional, organism-based; parameters: dose 10 mg/kg; summary of the method: as §3
Rattus norvegicus [7] = assay: Upon intraduodenal administration in rats at a dose of 10 mg/kg, systemic plasma levels calculated after 30 min.; format: functional, organism-based; parameters: dose 10 mg/kg; summary of the method: as §3
Renin [8] = biological target: T2, Renin (Homo sapiens, UniProt P00797); assay: Compound was evaluated for the inhibitory concentration against human plasma renin at pH 7.4; format: cell-free
T2 sequence (P00797 whole entry): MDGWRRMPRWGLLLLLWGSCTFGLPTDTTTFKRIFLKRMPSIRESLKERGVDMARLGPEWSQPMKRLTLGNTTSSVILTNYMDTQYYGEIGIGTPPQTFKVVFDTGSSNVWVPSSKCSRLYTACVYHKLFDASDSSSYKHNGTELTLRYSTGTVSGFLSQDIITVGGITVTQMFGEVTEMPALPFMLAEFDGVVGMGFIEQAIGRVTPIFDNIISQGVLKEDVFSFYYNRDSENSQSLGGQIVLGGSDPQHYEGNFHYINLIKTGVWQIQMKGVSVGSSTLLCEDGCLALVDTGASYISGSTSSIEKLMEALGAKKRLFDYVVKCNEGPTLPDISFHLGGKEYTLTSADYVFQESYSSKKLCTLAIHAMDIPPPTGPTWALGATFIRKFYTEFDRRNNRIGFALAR
Summary of the method: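 Renin inhibition assayed in human plasma, with plasma renin as the enzyme source, at pH 7.4. IC50 reported in nM.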

Rattus norvegicus [9] = assay: Upon intraduodenal administration in rats at a dose of 10 mg/kg, portal plasma levels calculated after 30 min.; format: functional, organism-based; parameters: dose 10 mg/kg; summary of the method: as §3
Renin [10] = biological target: T2, Renin; assay: Compound was evaluated for the inhibitory concentration against purified human renal renin at pH 6.5

Compound	inhibition (Cathepsin D (Bos taurus) [1])	inhibition (Cathepsin D (Bos taurus) [2])	inhibition [3]	inhibition [4]	inhibition (Pepsin A (Homo sapiens))	inhibition (Pepsin A (Sus scrofa))	IC50 (Renin [8])	IC50 (Renin [10])	Plasma level (Rattus norvegicus [5])	Plasma level (Rattus norvegicus [6])	Plasma level (Rattus norvegicus [7])	Plasma level (Rattus norvegicus [9])
CCN1C[C@@H]([C@H](O)[C@H](CC2CCCCC2)NC(=O)[C@H](Cc2c[nH]cn2)NC(=O)[C@@H](CC(=O)N2CCOCC2)Cc2ccccc2)OC1=O	2%					2%			280 ng/mL	55 ng/mL	34 ng/mL	390 ng/mL
CCN1C[C@@H]([C@H](O)[C@H](CC2CCCCC2)NC(=O)[C@H](Cc2cn(C)cn2)NC(=O)[C@@H](CC(=O)N2CCOCC2)Cc2ccccc2)OC1=O							58 nM	7.4 nM				

Continued by falling IC50 (Renin [8]), values first:

inhibition (Cathepsin D (Bos taurus) [1])	inhibition (Cathepsin D (Bos taurus) [2])	inhibition [3]	inhibition [4]	inhibition (Pepsin A (Homo sapiens))	inhibition (Pepsin A (Sus scrofa))	IC50 (Renin [8])	IC50 (Renin [10])	Compound	Plasma level (Rattus norvegicus [5])	Plasma level (Rattus norvegicus [6])	Plasma level (Rattus norvegicus [7])	Plasma level (Rattus norvegicus [9])
						43 nM	1.5 nM	CCN1C[C@@H]([C@H](O)[C@H](CC2CCCCC2)NC(=O)[C@H](Cc2cccs2)NC(=O)[C@@H](CC(=O)N2CCOCC2)Cc2ccccc2)OC1=O				
						21 nM	1.1 nM	CCN1C[C@@H]([C@H](O)[C@H](CC2CCCCC2)NC(=O)[C@H](Cc2cc[nH]n2)NC(=O)[C@@H](CC(=O)N2CCOCC2)Cc2ccccc2)OC1=O	28 ng/mL	6.7 ng/mL	7 ng/mL	58 ng/mL
93%	28%	100%	40%	26%	57%	8.1 nM	0.6 nM	CCN1C[C@@H]([C@H](O)[C@H](CC2CCCCC2)NC(=O)[C@H](Cc2cscn2)NC(=O)[C@@H](CC(=O)N2CCOCC2)Cc2ccccc2)OC1=O	1900 ng/mL	320 ng/mL	300 ng/mL	1100 ng/mL
